Columns and labels:
[1] = species: Canis familiaris; assay: Repolarization to reach -60mV, in canine Purkinje Fibers at a concentration of 30 uM at 300 ms (simulating tachycardia); type: functional, Canis lupus familiaris, Purkinje fiber
Summary of the method: (§1)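 Purkinje fiber bundles were stimulated with square-wave current pulses of 2.0 ms at twice threshold and equilibrated for at least 1 h, or until action potential parameters were steady. Each concentration was superfused for 45-60 min to reach steady state. Action potentials were recorded at four to six sites per fiber, under control and after drug.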

[2] = species: Canis familiaris; assay: repolarization to reach -60mV, in canine Purkinje Fibers at a concentration of 30 uM at 1000 ms (simulating normal heart rate); type: functional, Canis lupus familiaris, Purkinje fiber; summary of the method: as §1
[3] = species: Canis familiaris; assay: Repolarization to reach -60mV, in canine Purkinje Fibers at a concentration of 300 uM at 300 ms (simulating tachycardia); type: functional, Canis lupus familiaris, Purkinje fiber; summary of the method: as §1
[4] = species: Canis familiaris; assay: repolarization to reach -60mV, in canine Purkinje Fibers at a concentration of 300 uM at 1000 ms (simulating normal heart rate); type: functional, Canis lupus familiaris, Purkinje fiber; summary of the method: as §1
[5] = system: Canis familiaris; assay: Atrial effective refractory period by the compound in open chest anesthetized dog, after iv administration at a dose of 2.5 mg/kg.; type: functional, Canis lupus familiaris, Cardiac atrium
Summary of the method: (§2)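 Open-chest mongrel dogs under sodium pentobarbital anesthesia (30 mg/kg iv plus 5 mg/kg per h), paced at basic cycle length 300 ms. Atrial effective refractory period was determined by electrical stimulation before and after iv or intraduodenal compound and reported as change from control.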

[6] = system: Canis familiaris; assay: Atrial effective refractory period by the compound in open chest anesthetized dog, after iv administration at a dose of 5.0 mg/kg.; type: functional, Canis lupus familiaris, Cardiac atrium; set-up: unit not given here; summary of the method: as §2
[7] = system: Canis familiaris; assay: Atrial effective refractory period by the compound in open chest anesthetized dog, after iv administration at a dose of 10.0 mg/kg.; type: functional, Canis lupus familiaris, Cardiac atrium; summary of the method: as §2
[8] = system: Canis familiaris; assay: Heart beat by the compound in open chest anesthetized dog, after iv administration at a dose of 10.0 mg/kg.; type: functional, Canis lupus familiaris
Summary of the method: (§3)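 Hemodynamics (heart rate, mean arterial pressure) recorded in pentobarbital-anesthetized (30 mg/kg iv, 5 mg/kg per h maintenance) open-chest mongrel dogs during the refractoriness study at BCL 300 ms. Readings were taken before and after iv or intraduodenal compound and expressed as change from control.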

[9] = system: Canis familiaris; assay: Heart beat by the compound in open chest anesthetized dog, after iv administration at a dose of 2.5 mg/kg.; type: functional, Canis lupus familiaris; summary of the method: as §3
[10] = system: Canis familiaris; assay: Heart beat by the compound in open chest anesthetized dog, after iv administration at a dose of 5.0 mg/kg.; type: functional, Canis lupus familiaris; set-up: unit not given here; summary of the method: as §3
[11] = system: Canis familiaris; assay: Atrial conduction time by the compound in open chest anesthetized dog, after iv administration at a dose of 10.0 mg/kg.; type: functional, Canis lupus familiaris, Cardiac atrium
Summary of the method: (§4)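 Mongrel dogs anesthetized with sodium pentobarbital (30 mg/kg iv, then 5 mg/kg per h), chest opened, paced at BCL 300 ms. Atrial conduction time was taken as the interval between electrograms recorded at the proximal and distal sites of the atrial recording electrode array, before and after iv or intraduodenal dosing. Values are changes from control.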

[12] = system: Canis familiaris; assay: Atrial conduction time by the compound in open chest anesthetized dog, after iv administration at a dose of 2.5 mg/kg.; type: functional, Canis lupus familiaris, Cardiac atrium; summary of the method: as §4
[13] = system: Canis familiaris; assay: Atrial conduction time by the compound in open chest anesthetized dog, after iv administration at a dose of 5.0 mg/kg.; type: functional, Canis lupus familiaris, Cardiac atrium; set-up: unit not given here; summary of the method: as §4
[14] = system: Canis familiaris; assay: Mean arterial pressure by the compound in open chest anesthetized dog, after iv administration at a dose of 2.5 mg/kg.; type: functional, Canis lupus familiaris, Artery; summary of the method: as §3
[15] = system: Canis familiaris; assay: Mean arterial pressure by the compound in open chest anesthetized dog, after iv administration at a dose of 5.0 mg/kg.; type: functional, Canis lupus familiaris, Artery; set-up: unit not given here; summary of the method: as §3
[16] = species: Canis familiaris; assay: Maximum rate of rise of the upstroke of transmembrane potential, in canine Purkinje Fibers at a concentration of 300 uM at 1000 ms (simulating normal heart rate); type: functional; settings: Canis lupus familiaris, Purkinje fiber
Summary of the method: (§5)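 Isolated canine Purkinje fiber bundles were driven by square-wave pulses 2.0 ms long at 2× threshold and equilibrated ≥1 h to steady state. Each concentration was superfused 45–60 min before recording, and action potentials were sampled at 4–6 sites per fiber in control and after drug, giving Vmax and APD to −60 mV.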

[17] = species: Canis familiaris; assay: Maximum rate of rise of the upstroke of transmembrane potential, in canine Purkinje Fibers at a concentration of 300 uM at 300 ms (simulating tachycardia); type: functional; settings: Canis lupus familiaris, Purkinje fiber; summary of the method: as §5
[18] = species: Canis familiaris; assay: Maximum rate of rise of the upstroke of transmembrane potential, in canine Purkinje Fibers at a concentration of 30 uM at 1000 ms (simulating normal heart rate); type: functional; settings: Canis lupus familiaris, Purkinje fiber; summary of the method: as §5
[19] = system: Canis familiaris; assay: Ventricular effective refractory period by the compound in open chest anesthetized dog, after iv administration at a dose of 10.0 mg/kg.; type: functional, Canis lupus familiaris, Heart
[20] = system: Canis familiaris; assay: Ventricular effective refractory period by the compound in open chest anesthetized dog, after iv administration at a dose of 2.5 mg/kg.; type: functional, Canis lupus familiaris, Heart
[21] = system: Canis familiaris; assay: Ventricular effective refractory period by the compound in open chest anesthetized dog, after iv administration at a dose of 5.0 mg/kg.; type: functional, Canis lupus familiaris, Heart; set-up: unit not given here
[22] = system: Canis familiaris; assay: Ventricular conduction time by the compound in open chest anesthetized dog, after iv administration at a dose of 2.5 mg/kg.; type: functional, Canis lupus familiaris, Heart
Summary of the method: (§6)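 Mongrel dogs were anesthetized with sodium pentobarbital (30 mg/kg iv, then 5 mg/kg per h), the chest opened, and the heart paced at BCL 300 ms. Compound was given iv or intraduodenally. Ventricular conduction time was taken as the interval between electrograms at the proximal and distal sites of the recording electrode array. 2-5 dogs per dose.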

[23] = system: Canis familiaris; assay: Ventricular conduction time by the compound in open chest anesthetized dog, after iv administration at a dose of 5.0 mg/kg.; type: functional, Canis lupus familiaris, Heart; set-up: unit not given here; summary of the method: as §6
[24] = system: Canis familiaris; assay: Ventricular conduction time by the compound in open chest anesthetized dog, after iv administration at a dose of 10.0 mg/kg.; type: functional, Canis lupus familiaris, Heart; summary of the method: as §6
[25] = species: Canis familiaris; assay: Maximum rate of rise of the upstroke of transmembrane potential, in canine Purkinje Fibers at a concentration of 30 uM at 300 ms (simulating tachycardia); type: functional; settings: Canis lupus familiaris, Purkinje fiber; summary of the method: as §5
[26] = system: Canis familiaris; assay: Mean arterial pressure by the compound in open chest anesthetized dog, after iv administration at a dose of 10.0 mg/kg.; type: functional, Canis lupus familiaris, Artery; summary of the method: as §3

CC(C)NCC(O)c1ccc(NS(C)(=O)=O)cc1 (racemic) [SOTALOL]
APD [1]: 18% | APD [2]: 56% | APD [3]: 36% | APD [4]: 86% | AERP [5]: 42 | AERP [6]: 57 | AERP [7]: 68 | HR [8]: -39 | HR [9]: -27 | HR [10]: -28 | ACT [11]: -4 | ACT [12]: -5 | ACT [13]: -7 | MBP [14]: -16 | MBP [15]: -17 | Vmax [16]: -10 | Vmax [17]: -20 | Vmax [18]: 2 | VERP [19]: 30 | VERP [20]: 19 | VERP [21]: 25 | VCT [22]: -1 | VCT [23]: -1 | VCT [24]: -4 | Vmax [25]: -12 | MBP [26]: -29

— ChEMBL document CHEMBL1125789, “Synthesis and selective class III antiarrhythmic activity of novel N-heteroaralkyl-substituted 1-(aryloxy)-2-propanolamine and related propylamine derivatives” (J Med Chem, 1991)
